Tested on: Fibroblast
Assay: Multiplex assay against human fibroblast
Format: toxicity, cell-based
Summary of the method: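 At seeding, live cells were stained with Hoechst33342, BioTracker Green Microtubule Cytoskeleton Dye, MitoTracker Red and Annexin V Alexa Fluor 680. After compound addition they were imaged on a CQ1 microscope at 37°C and 5% CO2, and CellPathfinder machine-learning gating sorted them into Hoechst high-intensity objects or normal cells, with normal cells further split into healthy, pyknosed or fragmented nuclei and pyknosed cells into mitotic or apoptotic. Tubulin, mitochondrial-mass and membrane-permeability phenotypes are given as per cents of cells with healthy nuclei.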

[1] = 12 h, 1 µM, compound concentration 1 uM, replicate 1
[2] = 12 h, 1 µM, compound concentration 1 uM, replicate 2
[3] = 12 h, 10 µM, compound concentration 10 uM, replicate 1
[4] = 12 h, 10 µM, compound concentration 10 uM, replicate 2
[5] = 24 h, 1 µM, compound concentration 1 uM, replicate 1
[6] = 24 h, 1 µM, compound concentration 1 uM, replicate 2
[7] = 24 h, 10 µM, compound concentration 10 uM, replicate 1
[8] = 24 h, 10 µM, compound concentration 10 uM, replicate 2
[9] = 48 h, 1 µM, compound concentration 1 uM, replicate 1
[10] = 48 h, 1 µM, compound concentration 1 uM, replicate 2
[11] = 48 h, 10 µM, compound concentration 10 uM, replicate 1
[12] = 48 h, 10 µM, compound concentration 10 uM, replicate 2

## CSc1ccccc1N1CCN(CCCCCC(=O)NC2CCCc3ccccc32)CC1.Cl (stereo not drawn)
[1]
  Population Apoptotic (%): 37%
  Population Fragmented Nuclei (%): 26%
  Population Healthy Nuclei (%): 49%
  Population Hoechst High Intensity Objects (%): 6%
  Population Membrane Permeable-Phenotype (%): 1%
  Population Mitochondria Different-Phenotype (%): 15%
  Population Mitotic Cells (%): 62%
  Population Normal (%): 93%
  Population Pyknosed Nuclei (%): 24%
  Population Tubulin-Different-Phenotype (%): 65%
  Total Cell Count: 126
[2]
  Population Apoptotic (%): 50%
  Population Fragmented Nuclei (%): 32%
  Population Healthy Nuclei (%): 41%
  Population Hoechst High Intensity Objects (%): 2%
  Population Membrane Permeable-Phenotype (%): 9%
  Population Mitochondria Different-Phenotype (%): 7%
  Population Mitotic Cells (%): 50%
  Population Normal (%): 97%
  Population Pyknosed Nuclei (%): 25%
  Population Tubulin-Different-Phenotype (%): 74%
  Total Cell Count: 135
[3]
  Population Apoptotic (%): 58%
  Population Fragmented Nuclei (%): 25%
  Population Healthy Nuclei (%): 57%
  Population Hoechst High Intensity Objects (%): 5%
  Population Membrane Permeable-Phenotype (%): 0%
  Population Mitochondria Different-Phenotype (%): 78%
  Population Mitotic Cells (%): 41%
  Population Normal (%): 94%
  Population Pyknosed Nuclei (%): 17%
  Population Tubulin-Different-Phenotype (%): 95%
  Total Cell Count: 220
[4]
  Population Apoptotic (%): 66%
  Population Fragmented Nuclei (%): 34%
  Population Healthy Nuclei (%): 50%
  Population Mitochondria Different-Phenotype (%): 36%
  Population Mitotic Cells (%): 33%
  Population Pyknosed Nuclei (%): 14%
  Population Tubulin-Different-Phenotype (%): 92%
  Total Cell Count: 242
[5]
  Population Apoptotic (%): 52%
  Population Fragmented Nuclei (%): 29%
  Population Healthy Nuclei (%): 52%
  Population Hoechst High Intensity Objects (%): 6%
  Population Membrane Permeable-Phenotype (%): 0%
  Population Mitochondria Different-Phenotype (%): 21%
  Population Mitotic Cells (%): 47%
  Population Normal (%): 93%
  Population Pyknosed Nuclei (%): 18%
  Population Tubulin-Different-Phenotype (%): 40%
  Total Cell Count: 133
[6]
  Population Apoptotic (%): 37%
  Population Fragmented Nuclei (%): 33%
  Population Healthy Nuclei (%): 43%
  Population Hoechst High Intensity Objects (%): 3%
  Population Membrane Permeable-Phenotype (%): 3%
  Population Mitochondria Different-Phenotype (%): 11%
  Population Mitotic Cells (%): 62%
  Population Normal (%): 96%
  Population Pyknosed Nuclei (%): 23%
  Population Tubulin-Different-Phenotype (%): 64%
  Total Cell Count: 130
[7]
  Population Apoptotic (%): 90%
  Population Fragmented Nuclei (%): 22%
  Population Healthy Nuclei (%): 66%
  Population Hoechst High Intensity Objects (%): 7%
  Population Membrane Permeable-Phenotype (%): 0%
  Population Mitochondria Different-Phenotype (%): 81%
  Population Mitotic Cells (%): 9%
  Population Normal (%): 92%
  Population Pyknosed Nuclei (%): 11%
  Population Tubulin-Different-Phenotype (%): 98%
  Total Cell Count: 211
[8]
  Population Apoptotic (%): 66%
  Population Fragmented Nuclei (%): 33%
  Population Healthy Nuclei (%): 56%
  Population Hoechst High Intensity Objects (%): 3%
  Population Mitochondria Different-Phenotype (%): 51%
  Population Mitotic Cells (%): 33%
  Population Normal (%): 96%
  Population Pyknosed Nuclei (%): 9%
  Population Tubulin-Different-Phenotype (%): 90%
  Total Cell Count: 258
[9]
  Population Apoptotic (%): 61%
  Population Fragmented Nuclei (%): 26%
  Population Healthy Nuclei (%): 56%
  Population Hoechst High Intensity Objects (%): 6%
  Population Membrane Permeable-Phenotype (%): 2%
  Population Mitochondria Different-Phenotype (%): 17%
  Population Mitotic Cells (%): 38%
  Population Normal (%): 93%
  Population Pyknosed Nuclei (%): 17%
  Population Tubulin-Different-Phenotype (%): 69%
  Total Cell Count: 132
[10]
  Population Apoptotic (%): 44%
  Population Fragmented Nuclei (%): 33%
  Population Healthy Nuclei (%): 45%
  Population Hoechst High Intensity Objects (%): 1%
  Population Membrane Permeable-Phenotype (%): 0%
  Population Mitochondria Different-Phenotype (%): 12%
  Population Mitotic Cells (%): 56%
  Population Normal (%): 98%
  Population Pyknosed Nuclei (%): 20%
  Population Tubulin-Different-Phenotype (%): 64%
  Total Cell Count: 124
[11]
  Population Apoptotic (%): 91%
  Population Fragmented Nuclei (%): 25%
  Population Healthy Nuclei (%): 61%
  Population Hoechst High Intensity Objects (%): 8%
  Population Membrane Permeable-Phenotype (%): 0%
  Population Mitochondria Different-Phenotype (%): 82%
  Population Mitotic Cells (%): 8%
  Population Normal (%): 91%
  Population Pyknosed Nuclei (%): 12%
  Population Tubulin-Different-Phenotype (%): 97%
  Total Cell Count: 195
[12]
  Population Apoptotic (%): 68%
  Population Fragmented Nuclei (%): 38%
  Population Healthy Nuclei (%): 53%
  Population Hoechst High Intensity Objects (%): 4%
  Population Membrane Permeable-Phenotype (%): 2%
  Population Mitochondria Different-Phenotype (%): 33%
  Population Mitotic Cells (%): 31%
  Population Normal (%): 95%
  Population Pyknosed Nuclei (%): 8%
  Population Tubulin-Different-Phenotype (%): 83%
  Total Cell Count: 281
